{
  "source": "ChEMBL document CHEMBL5136969",
  "about": "“A niclosamide-tobramycin hybrid adjuvant potentiates cefiderocol against P. aeruginosa” (2021)",
  "format_in_all_cases": "functional",
  "key": {"Pseudomonas aeruginosa [1]": {"test_system": "Pseudomonas aeruginosa", "test": "Potentiation of trimethoprim-induced antibiotic activity against Pseudomonas aeruginosa PAO1 assessed as MIC fold reduction at 8 ug/ml after 18 hrs by microbroth dilution method", "conditions": "dose 8 µg/ml"}, "Acinetobacter baumannii": {"test_system": "Acinetobacter baumannii", "test": "Potentiation of sulfamethoxazole-induced antibiotic activity against Acinetobacter baumannii ATCC 17978 assessed as MIC fold reduction at 8 ug/ml after 18 hrs by microbroth dilution method", "conditions": "dose 8 µg/ml"}, "Pseudomonas aeruginosa [2]": {"test_system": "Pseudomonas aeruginosa", "test": "Antibacterial activity against MDR clinical isolate Pseudomonas aeruginosa PA264 assessed as reduction in bacterial growth after 18 hrs in presence of cefiderocol by microbroth dilution method", "method_in_brief": "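Checkerboard in MHB. Cefiderocol was 2-fold serially diluted along one axis and the adjuvant along the other. Inoculum was prepared from 0.5 McFarland saline suspensions diluted 1:50 in MHB, giving about 5 × 10^5 CFU/mL final. Plates ran 18 h at 37 °C, with turbidity confirmed at 590 nm. FIC = combination MIC ÷ MIC alone for each agent, and FIC index = sum of both. Interpretation: ≤0.5 synergy, >0.5–4 additive, >4 antagonism.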"}},
  "data": [
    {"smiles": "NC[C@H]1O[C@H](O[C@H]2[C@H](OCCCCc3cn(-c4ccc(NC(=O)c5cc(Cl)ccc5O)cc4)nn3)[C@@H](O[C@H]3O[C@H](CO)[C@@H](O)[C@H](N)[C@H]3O)[C@H](N)C[C@@H]2N)[C@H](N)C[C@@H]1O", "values": [
      {"measurement": "fold change (FC)", "setting": "Pseudomonas aeruginosa [1]", "result": 4},
      {"measurement": "fold change (FC)", "setting": "Acinetobacter baumannii", "result": 4},
      {"measurement": "MIC", "setting": "Pseudomonas aeruginosa [2]", "result": 0.125, "unit": "µg/mL"}
    ]}
  ]
}
